CSC inhib – blocks cancer stem cells; cancer stem cell-like cells viability, luminescence; inhibition, % at 7.5 µM; hit rate 1.1% among 300,000; in the data active = inhibition above about 75%; inconclusive = no clear call, values can overlap the other calls; tested in HMLE shEcad cells
T cruzi inh – blocks replication of Trypanosoma cruzi; AID 1885; T. cruzi beta-gal in NIH3T3, luminescence, 90 h; hit rate 1.4% among 300,000; inhibition, % (test concentration not listed);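 active = mean inhibition across valid replicates above about 55%, limit read from the data; inconclusive = mean below that limit but half or more replicates reach it; inactive = mean below it, under half of replicates reach it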;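 also: signal also drops with host cell toxicity which is not excluded here; 0% = plate median of DMSO wells and 100% = zero luminescence signal; higher percent means less beta-gal luminescence so fewer parasites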
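Test system: β-gal T. cruzi (Tulahuen C4) inside NIH/3T3 cells / Quantity: 5,000 cells/well / Measured by: luminescence from GalScreen with 0.05% NP40, read after 60 min / Medium: DMEM plus 2% FBS / Measure: parasite load inhibition, % / Reagent: Tulahuen C4 trypomastigotes, 5000/well / Schedule: co-culture of at least 90 h after 3 h attachment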
H9c2 TAG inh – inhibitors of triacylglycerol accumulation; H9c2 cells, Nile Red lipid (TAG) fluorescence; cells loaded with 200 µM oleic acid; inhibition, % at 12.5 µM; hit rate 0.66% among 230,000; AID 651582;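 active = pattern-corrected inhibition of lipid staining of at least 50% with the nuclear-stain viability signal not falling by more than 50%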;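 also: 0% = DMSO wells and 100% = triacsin C control wells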
A1 inh – inhibitors of the anti-apoptotic protein A1, read as caspase activation | AID 2462 | MEF A1-2A-BIM cells, Caspase-Glo 3/7 luminescence, 3 h; percent of clofoctol response, vehicle zero | caspase activation, % (concentration not given with the values) | hit rate 0.066% among 330,000;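 active = over half of replicate activation scores above 10%, or exactly half above 10 with the replicate mean above 10; inconclusive = replicate mean below 10 yet half the replicates above 10; inactive = over half of replicates below 10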
Beta apoptosis – beta cell apoptosis inhibition. INS-1E cytokine-induced death, ATP luminescence, 48 h; percent of positive-control rescue, neutral wells zero. hit rate 0.8% among 300,000. protection from apoptosis, % (no concentration beside the values);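 active = Every replicate reaches about 75%, or at least half do and their mean reaches it too, limit read from the data; inconclusive = At least half of replicates reach the limit but their mean does not; inactive = Under half of replicates reach the limit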;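 also: 0% = cytokine-treated negative control wells and 100% = positive control rescue; higher means more ATP so stronger rescue from cytokine killing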
Calb FLC – affects C. albicans growth with fluconazole. C. albicans CaCi-2 (fluconazole-resistant clinical isolate) + fluconazole, Alamar Blue growth, 48 h. growth inhibition, % (concentration not given with the values). hit rate 0.57% among 300,000. AID 1979;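 active = growth inhibition above about 58% in most replicates, limit read from the data, passing the limit was not always enough; inconclusive = exactly half the replicates above a set limit; inactive = most replicates below a set limit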;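 also: all wells also contain fluconazole at 8 µg/ml as a sub-toxic cotreatment; 0% = median of DMSO wells and 100% = median of geldanamycin control wells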
Numbers without * were called inactive. Hits are enriched below; roughly 3.1% of the tested compounds scored in any of these assays.

For CC1CN(S(=O)(=O)c2ccc(C(=O)NCCCn3ccnc3)cc2)CC(C)O1 (stereo unspecified) the results were CSC inhib 67, T cruzi inh 2, H9c2 TAG inh -1, A1 inh -1, Beta apoptosis 113* and Calb FLC -3.
`Cc1ccc(Nc2nc(NCc3ccco3)c3ccccc3n2)cc1` gave CSC inhib 56, T cruzi inh 66*, H9c2 TAG inh 32, A1 inh -6, Beta apoptosis 76* and Calb FLC 92*.
For CN(C)c1ccc(-c2cc([C@H]3[C@@H]4C=CCC[C@@]4(C)C(=O)N3Cc3ccccc3)ccc2F)cc1 the results were CSC inhib 104*, T cruzi inh 40, H9c2 TAG inh -15, A1 inh -1, Beta apoptosis -1 and Calb FLC 13.
Screening CC(C)CC(NC(=O)C(NC(=O)C(Cc1ccc(OCc2ccccc2)cc1)NC(=O)OC(C)(C)C)C(C)C)C(N)=O (stereo unspecified) returned CSC inhib 138*, T cruzi inh -11, A1 inh 0, Beta apoptosis -1 and Calb FLC -3.
Screening CN(C)CCCN(C(=O)c1ccc(S(=O)(=O)N2CCc3ccccc32)cc1)c1nc2c(Cl)cccc2s1 returned CSC inhib 50, T cruzi inh 55*, H9c2 TAG inh 22, A1 inh 0, Beta apoptosis 0 and Calb FLC -13.
Screening O=[N+]([O-])c1ccc(C[n+]2cccc3c4ccccc4ccc32)cc1 returned CSC inhib -16, T cruzi inh -3, H9c2 TAG inh -17, A1 inh 1 and Calb FLC -14.
For Cc1sc2ncnc(N/N=C/c3ccccc3O)c2c1C the results were CSC inhib 105*, T cruzi inh 32, A1 inh 0, Beta apoptosis 85* and Calb FLC 34.
Screening CC(C)COc1ccc(-c2nn(-c3ccccc3)cc2/C=C2/SC(=S)N(CC(=O)O)C2=O)cc1 returned CSC inhib active, T cruzi inh -5, H9c2 TAG inh 2, A1 inh 0, Beta apoptosis -3 and Calb FLC -4.
`CSC[C@H]1CN(c2ccccc2)C(=O)[C@@H]1CC(=O)Nc1ccc(Br)cc1` gave H9c2 TAG inh 2.
For COc1ccc(C(=O)c2ccc([N+](=O)[O-])cc2Cl)cc1 the results were CSC inhib 15, T cruzi inh 60*, A1 inh -1, Beta apoptosis 2 and Calb FLC -1.
For Cc1ccc(S(=O)(=O)N(C)c2ccc(OCC(=O)OCc3cccc(Br)c3)cc2)cc1 the results were H9c2 TAG inh 7.
Screening CC1(C(=O)Nc2cnc3ccccc3c2)CCN1CCOc1ccccc1 (stereo unspecified) returned H9c2 TAG inh -2.
O=[N+]([O-])c1ccccc1/C=N/N1CCN(c2ccncc2S(=O)(=O)N2CCCCC2)CC1 was read as CSC inhib 4, T cruzi inh 76*, H9c2 TAG inh 5, A1 inh 1, Beta apoptosis 9 and Calb FLC 11.
Screening COc1cc(Cl)c(C)cc1NC(=O)c1ccccc1NC(=O)CN1CCN(C(C)=O)CC1 returned H9c2 TAG inh -13.
Screening O=C1NC(=S)S/C1=C\c1ccc(SCc2ccco2)o1 returned CSC inhib 14, A1 inh -1 and Beta apoptosis -2.
COc1cc(NC(=O)c2cc(C)on2)cc(C(=O)Nc2cccc(C(F)(F)F)c2)c1 was read as CSC inhib 88*, T cruzi inh 17, H9c2 TAG inh -4, A1 inh -1, Beta apoptosis 38 and Calb FLC 45.
CN(Cc1ccc(C(C)(C)C)cc1)C(=O)Cc1ccc(S(=O)(=O)N2CCOCC2)s1 was read as H9c2 TAG inh 1, A1 inh 0 and Beta apoptosis 2.
For O=c1[nH]c(/C(Cl)=C/c2c(F)cccc2Cl)nc2cc(Cl)ccc12 the results were CSC inhib -12, T cruzi inh 0, A1 inh -2, Beta apoptosis -13 and Calb FLC 3.
`COc1ccc(CN2CCN(CC3CC3)CC2CCO)c(C)c1C` (stereo unspecified) gave CSC inhib 35, T cruzi inh -13, A1 inh 1, Beta apoptosis -5 and Calb FLC -1.
For CS(=O)(=O)c1nc(-c2cccs2)cc(C(F)(F)F)n1 the results were CSC inhib 100*, T cruzi inh 77*, A1 inh 8.2*, Beta apoptosis 91* and Calb FLC 97*.
Screening CN1CC2([N+](=O)[O-])CC=C(OCCO)C([N+](=O)[O-])(C1)C2 (stereo unspecified) returned CSC inhib -15, T cruzi inh -21, A1 inh 0, Beta apoptosis -4 and Calb FLC 113*.
`Cc1ccc(OCCOCCN2CCCC2)c(Br)c1` gave CSC inhib 24, T cruzi inh 57*, A1 inh 0, Beta apoptosis 1 and Calb FLC -1.
CCN(Cc1ccccc1)C(=O)CN1C(=O)COc2ccc(S(=O)(=O)NC3CCCC3)cc21 was read as CSC inhib -17, T cruzi inh 4, A1 inh 1, Beta apoptosis 2 and Calb FLC -1.
For Cc1ccc(NC(=O)NNC(=O)c2cc3ccccc3cc2O)c(C)c1 the results were CSC inhib -1, T cruzi inh -8, H9c2 TAG inh 19, A1 inh 0, Beta apoptosis 2 and Calb FLC 82*.
Screening C=CCn1c(SCc2ccc(OC)cc2)nnc1-c1cccnc1 returned CSC inhib -8, T cruzi inh -11, A1 inh 0, Beta apoptosis -1 and Calb FLC -5.
`COc1ccccc1NC(=O)N(C)C[C@H]1Oc2ncc(Br)cc2C(=O)N([C@H](C)CO)C[C@H]1C` gave H9c2 TAG inh 5.
Screening NNC(=O)c1cc(O)c(O)c(O)c1 returned CSC inhib 9, T cruzi inh 18, A1 inh 0, Beta apoptosis -8 and Calb FLC 95*.
`CCOc1cccc(CN2CCCC(CCC(=O)NCc3ccccc3F)C2)c1O` (stereo unspecified) gave CSC inhib 13, T cruzi inh 56*, H9c2 TAG inh 6, A1 inh 2, Beta apoptosis -2 and Calb FLC 2.

Assay outcomes: PubChem, several laboratories
